The source made the active and inactive calls. The calls are words filed in the database; no cut-off is given here.
Columns and labels:
[1] = target: CDK2/Cyclin A2 (Homo sapiens) (UniProt P24941+P20248); test: Inhibition of human CDK2/Cyclin A assessed as residual activity at 16 uM relative to control; type: protein-complex assay
Pseudomonas aeruginosa = test: Antibacterial activity against Pseudomonas aeruginosa ATCC […] at 2 to 256 ug/ml measured after 24 hrs; type: functional, organism-based
Summary of the method: (§1)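 Stock: 2.7 mg compound in 100 µL DMSO, then diluted with 900 µL distilled water. Working solutions at 256, 128, 64, 32, 16, 8, 4 and 2 µg/mL; 20 µL of each went into 178 µL Mueller-Hinton broth. Inoculum: 2 µL overnight culture at 0.5 McFarland (1.5*10⁸ CFU/mL). Controls: DMSO–water growth and sterility. Incubation 24 h at 37 °C; wells scored by eye as clear or turbid.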

[2] = target: Cyclin-dependent kinase 5/CDK5 activator 1 (Homo sapiens) (UniProt Q00535+Q15078); test: Inhibition of human CDK5/p25 assessed as residual activity at 16 uM relative to control; type: protein-complex assay
[3] = target: Receptor-interacting serine/threonine-protein kinase 3 (Homo sapiens) (UniProt Q9Y572); test: Inhibition of human RIPK3 assessed as residual activity at 16 uM relative to control
Enterococcus faecalis = test: Antibacterial activity against Enterococcus faecalis ATCC 29212 at 2 to 256 ug/ml measured after 24 hrs; type: functional, organism-based; summary of the method: as §1
Streptococcus pneumoniae = test: Antibacterial activity against Streptococcus pneumoniae ATCC 49619 at 2 to 256 ug/ml measured after 24 hrs; type: functional, organism-based; summary of the method: as §1
Klebsiella pneumoniae = test: Antibacterial activity against Klebsiella pneumoniae ATCC 700603 at 2 to 256 ug/ml measured after 24 hrs; type: functional, organism-based; summary of the method: as §1
Escherichia coli = test: Antibacterial activity against Escherichia coli ATCC 35218 at 2 to 256 ug/ml measured after 24 hrs; type: functional, organism-based; summary of the method: as §1
[4] = target: CDK9/cyclin T1 (Homo sapiens) (UniProt O60563+P50750); test: Inhibition of human CDK9/Cyclin T assessed as residual activity at 16 uM relative to control; type: protein-complex assay
[5] = target: T1, Serine/threonine-protein kinase haspin (Homo sapiens) (UniProt Q8TF76); test: Inhibition of human haspin assessed as residual activity at 16 uM relative to control
T1 sequence (whole entry): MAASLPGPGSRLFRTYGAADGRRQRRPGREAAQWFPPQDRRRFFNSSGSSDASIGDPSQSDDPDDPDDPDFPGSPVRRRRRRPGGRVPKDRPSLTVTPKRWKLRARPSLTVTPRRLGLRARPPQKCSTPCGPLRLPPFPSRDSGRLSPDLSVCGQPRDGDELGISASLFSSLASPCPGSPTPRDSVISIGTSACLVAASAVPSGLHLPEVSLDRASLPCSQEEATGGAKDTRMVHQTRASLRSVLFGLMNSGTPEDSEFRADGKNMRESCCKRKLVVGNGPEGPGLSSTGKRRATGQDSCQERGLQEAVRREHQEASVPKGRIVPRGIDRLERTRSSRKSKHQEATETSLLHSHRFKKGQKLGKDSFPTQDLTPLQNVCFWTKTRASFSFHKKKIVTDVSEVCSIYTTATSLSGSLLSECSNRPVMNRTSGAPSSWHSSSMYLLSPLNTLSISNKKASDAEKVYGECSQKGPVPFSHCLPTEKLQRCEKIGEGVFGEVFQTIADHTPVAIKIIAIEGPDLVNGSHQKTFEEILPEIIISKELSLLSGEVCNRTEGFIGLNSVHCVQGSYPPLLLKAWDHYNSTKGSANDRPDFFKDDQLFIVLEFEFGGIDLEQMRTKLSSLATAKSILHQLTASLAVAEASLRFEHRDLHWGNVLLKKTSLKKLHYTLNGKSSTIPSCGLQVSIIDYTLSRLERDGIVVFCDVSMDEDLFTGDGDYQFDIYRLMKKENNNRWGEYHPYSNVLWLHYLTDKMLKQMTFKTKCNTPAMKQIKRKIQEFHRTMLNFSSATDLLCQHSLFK

[6] = target: Aurora kinase B (Homo sapiens) (UniProt Q96GD4); test: Inhibition of human Aurora-B assessed as residual activity at 16 uM relative to control
Leishmania donovani = test: Inhibition of Leishmania donovani TLK assessed as residual activity at 16 uM relative to control
[7] = target: Serine/threonine-protein kinase pim-1 (Homo sapiens) (UniProt P11309); test: Inhibition of human Pim1 assessed as residual activity at 16 uM relative to control
[8] = target: Glycogen synthase kinase-3 (Sus scrofa) (UniProt B2LUN4+I6LNT8); test: Inhibition of pig GSK3 alpha/beta assessed as residual activity at 16 uM relative to control; type: protein assay
[9] = target: T2, Putative casein kinase I (Leishmania major) (UniProt O96999); test: Inhibition of Leishmania major CK1 assessed as residual activity at 16 uM relative to control
T2 sequence (whole entry): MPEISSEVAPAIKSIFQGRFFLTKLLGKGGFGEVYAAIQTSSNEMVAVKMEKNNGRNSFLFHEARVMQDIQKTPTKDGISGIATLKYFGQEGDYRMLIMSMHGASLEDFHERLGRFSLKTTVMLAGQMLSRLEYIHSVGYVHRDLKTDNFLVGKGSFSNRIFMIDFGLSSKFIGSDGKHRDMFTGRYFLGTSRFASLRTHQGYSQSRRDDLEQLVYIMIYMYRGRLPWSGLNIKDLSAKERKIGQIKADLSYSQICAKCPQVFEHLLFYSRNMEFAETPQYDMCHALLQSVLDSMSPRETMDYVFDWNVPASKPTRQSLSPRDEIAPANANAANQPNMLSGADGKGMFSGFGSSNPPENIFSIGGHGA

[10] = target: Dual specificity tyrosine-phosphorylation-regulated kinase 1A (Rattus norvegicus) (UniProt Q63470); test: Inhibition of rat DYRK1A assessed as residual activity at 16 uM relative to control
HCT-116 = test: Cytotoxicity against human HCT116 cells up to 100 uM; type: functional, cell-based
U-87 MG = test: Cytotoxicity against human U87MG cells up to 100 uM; type: functional, cell-based; settings: U-87MG ATCC

Chain of Serine/threonine-protein kinase pim-1 (Homo sapiens) (P11309 whole entry, looked up): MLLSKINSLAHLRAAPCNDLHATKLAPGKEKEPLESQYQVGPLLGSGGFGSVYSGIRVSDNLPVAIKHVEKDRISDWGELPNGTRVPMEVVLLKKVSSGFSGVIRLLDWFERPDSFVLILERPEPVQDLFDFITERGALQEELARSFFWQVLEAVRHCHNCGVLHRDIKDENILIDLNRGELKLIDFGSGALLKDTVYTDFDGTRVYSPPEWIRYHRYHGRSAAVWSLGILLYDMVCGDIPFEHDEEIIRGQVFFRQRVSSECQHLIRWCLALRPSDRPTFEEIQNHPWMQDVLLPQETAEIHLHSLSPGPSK
Chain of Cyclin-dependent kinase 5/CDK5 activator 1 (Homo sapiens) (Q00535 whole entry): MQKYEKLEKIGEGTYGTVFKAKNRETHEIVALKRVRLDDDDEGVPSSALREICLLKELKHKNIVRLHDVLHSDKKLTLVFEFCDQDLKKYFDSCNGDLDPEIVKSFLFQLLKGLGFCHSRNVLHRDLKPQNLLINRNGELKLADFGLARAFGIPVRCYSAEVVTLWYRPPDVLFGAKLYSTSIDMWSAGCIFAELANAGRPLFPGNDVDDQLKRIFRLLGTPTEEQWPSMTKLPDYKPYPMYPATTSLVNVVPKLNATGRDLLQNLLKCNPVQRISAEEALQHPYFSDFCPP
Chain of Cyclin-dependent kinase 5/CDK5 activator 1 (Homo sapiens) (Q15078 99-307 partner limits assumed): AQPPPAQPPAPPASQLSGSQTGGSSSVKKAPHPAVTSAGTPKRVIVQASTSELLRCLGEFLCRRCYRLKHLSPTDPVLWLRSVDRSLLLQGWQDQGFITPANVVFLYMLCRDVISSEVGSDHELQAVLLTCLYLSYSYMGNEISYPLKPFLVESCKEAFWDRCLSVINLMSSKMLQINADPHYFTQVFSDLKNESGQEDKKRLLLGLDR
Chain of Aurora kinase B (Homo sapiens) (Q96GD4 whole entry): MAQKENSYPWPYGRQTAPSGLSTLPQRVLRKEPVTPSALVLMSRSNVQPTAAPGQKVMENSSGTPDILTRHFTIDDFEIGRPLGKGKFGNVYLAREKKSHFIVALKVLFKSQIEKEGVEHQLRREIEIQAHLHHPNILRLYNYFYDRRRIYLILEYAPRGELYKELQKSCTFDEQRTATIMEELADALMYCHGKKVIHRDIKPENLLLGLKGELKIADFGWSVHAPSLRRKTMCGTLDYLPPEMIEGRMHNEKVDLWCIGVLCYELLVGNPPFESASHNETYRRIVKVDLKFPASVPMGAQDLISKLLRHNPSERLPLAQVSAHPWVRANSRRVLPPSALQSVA
Chain of Receptor-interacting serine/threonine-protein kinase 3 (Homo sapiens) (Q9Y572 whole entry, looked up): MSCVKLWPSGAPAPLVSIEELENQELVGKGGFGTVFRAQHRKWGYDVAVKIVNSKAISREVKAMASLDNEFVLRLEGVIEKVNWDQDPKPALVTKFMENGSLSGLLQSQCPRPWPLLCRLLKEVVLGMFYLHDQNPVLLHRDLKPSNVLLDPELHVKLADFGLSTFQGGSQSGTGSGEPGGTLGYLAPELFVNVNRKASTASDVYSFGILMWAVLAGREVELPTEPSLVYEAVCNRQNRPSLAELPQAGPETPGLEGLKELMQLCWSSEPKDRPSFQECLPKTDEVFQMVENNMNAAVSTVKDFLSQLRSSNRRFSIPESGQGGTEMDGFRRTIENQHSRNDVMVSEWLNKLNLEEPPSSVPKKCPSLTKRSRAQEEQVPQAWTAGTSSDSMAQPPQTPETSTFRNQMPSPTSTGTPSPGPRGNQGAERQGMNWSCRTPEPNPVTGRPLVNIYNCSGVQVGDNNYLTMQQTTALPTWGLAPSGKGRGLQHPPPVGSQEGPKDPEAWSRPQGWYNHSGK

Activity [1]: > 60%
Activity [2]: > 60%
Activity [3]: > 60%
Activity [4]: > 60%
Activity [5]: > 60%
Activity [6]: > 60%
Activity (Leishmania donovani): > 60%
Activity [7]: > 60%
Activity [8]: > 60%
Activity [9]: > 60%
Activity [10]: > 60%
Compound: O=C1OC2(C(=O)Nc3ccccc32)C2=C1NCCS2(=O)=O (stereo not drawn)
Activity (Pseudomonas aeruginosa): inactive
Activity (Enterococcus faecalis): inactive
Activity (Streptococcus pneumoniae): inactive
Activity (Klebsiella pneumoniae): inactive
Activity (Escherichia coli): inactive
Activity (HCT-116): inactive
Activity (U-87 MG): inactive
